Experimental data reported in publication PMC10356740 (Journal of sleep research, 2023).
Read-outs that look alike come from different tables or passages of the source.

Legend:
[1] = format: in vivo; details: mouse, sc, 10 mg/kg
Method in brief: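 Dosing was 10 mg/kg, s.c. or i.p. by compound, with sparse sampling of plasma and brain. Total drug measured by LC-MS/MS was multiplied by fraction unbound to give free concentrations. Fraction unbound came from 5 μM compound incubated in mouse plasma or brain homogenate by rapid equilibrium dialysis. Parameters were derived by noncompartmental analysis, with terminal half-life by best fit.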

[2] = Fraction unbound by rapid equilibrium dialysis; format: in vitro ADME; details: mouse
[3] = test system: narcoleptic male orexin/tTA; TetO-DTA mice; test: EEG/EMG sleep/wake and cataplexy scoring after dosing before dark onset; format: in vivo, mouse
Method in brief: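 Crossover in telemetered male DTA mice (n = 7) given 1, 3 or 10 mg/kg s.c. or i.p., or the matching vehicle, 15 min before ZT12, ≥3 d between doses. EEG/EMG were scored for 6 h as hourly and cumulative time per state and as bouts. NREM latency ran from dosing to the first 6 consecutive NREM epochs; REM latency to the first 3 REM epochs. Analysis used 1-way ANOVA or 2-way RM ANOVA (treatment × time), with Holm-Sidak vs vehicle.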

[4] = test system: narcoleptic male orexin/tTA; TetO-DTA mice; test: EEG spectral power analysis; format: in vivo, mouse
Method in brief: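 Male orexin/tTA;TetO-DTA mice (n = 7) with subcutaneous EEG/EMG telemeters received vehicle or 1, 3 or 10 mg/kg (s.c. or i.p. by compound, 10 mL/kg) 15 min before light offset at ZT12. Design was repeated measures in balanced order, ≥3 d apart. Normalized EEG spectra were taken in 0.122 Hz bins and bands: delta 0.5–4, theta 4–9, alpha 9–12, beta 12–30, low gamma 30–60, high gamma 60–100 Hz. Each state needed ≥3 animals. Analysis was 2-way RM ANOVA with Holm-Sidak.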

[5] = test system: narcoleptic male orexin/tTA; TetO-DTA mice; test: Gross motor activity, running wheel activity and subcutaneous temperature; format: in vivo, mouse
Method in brief: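 Gross motor activity came from the implanted subcutaneous telemeter, alongside home-cage running-wheel activity and bouts and subcutaneous temperature, analysed per ZT hour after dosing. Male DTA mice (n = 7), adapted ≥2 weeks to wheels, handling and dosing, received vehicle or 1, 3 or 10 mg/kg s.c. or i.p. 15 min before ZT12 in repeated-measures order. Analysis was 2-way RM ANOVA (treatment × time) with Holm-Sidak.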

[6] = test system: healthy sleep-deprived adults; details: Phase 1; ref Evans et al., 2019; cited from earlier work
wild-type mice [7] = details: subcutaneous; ref Yukitake et al., 2019; cited from earlier work
[8] = test system: narcoleptic OX2R knockout (KO) mice; details: subcutaneous; ref Yukitake et al., 2019; cited from earlier work
OX2R = details: read-out: EC50 on OX2R; ref Kimura et al., 2019; cited from earlier work
OX1R = details: OX2R over OX1R; ref Kimura et al., 2019; cited from earlier work
wild-type mice [9] = details: oral, 5h into the light period, normal sleep phase; ref Ishikawa et al., 2019; cited from earlier work
Hcrt-neuron ablated mice = details: ref Kimura et al., 2019; cited from earlier work
orexin/ataxin-3 mice = details: chronic dosing for up to 14 days; ref Ishikawa et al., 2020; cited from earlier work
[10] = Phase 2; led Takeda to suspend dosing; cited from earlier work
[11] = first hour, all doses 1–10 mg/kg s.c.
[12] = first post-dosing hour (ZT13), all doses s.c.
[13] = first post-dosing hour, all doses s.c.
[14] = second post-dosing hour, 10 mg/kg s.c.

COC(=O)N1CCC[C@H](NS(C)(=O)=O)[C@@H]1CO[C@H]1CC[C@@H](c2ccccc2)CC1 [TAK-925, Methyl (2R,3S)-3-[(methylsulfonyl)amino]-2-{[(cis-4-phenylcyclohexyl)oxy]methyl}piperidine-1-carboxylate]
Cmax ([1]; brain): 20 ng/g | Tmax ([1]; brain): 10 min | half-life ([1]; brain): 53 min | AUC(0-t) ([1]; plasma): 335 ng·h/mL | Cmax ([1]; plasma): 160 ng/mL | Tmax ([1]; plasma): 10 min | half-life ([1]; plasma): 36 min | fraction unbound at 5 μM ([2]; mouse brain homogenate): 0.077 | fraction unbound at 5 μM ([2]; mouse plasma): 0.107 | Duration of the reduction of Wake bouts ([3]; 10 mg/kg s.c.): up to 3 h | Cumulative time in Cataplexy ([3]; 10 mg/kg s.c., p = 1.74 × 10^−4): suppression of Cataplexy | Latency to NREM sleep ([3]; 1, 3 and 10 mg/kg s.c., vs vehicle): delayed NREM sleep onset | Effects on arousal states (Wake, NREM, REM) across the 6-h recording ([3]; 1–10 mg/kg s.c.): transitory | NREM bout duration, post hoc test per dose ([3]; 1–10 mg/kg s.c.): did not identify any specific dose | REM bout duration, post hoc test per dose ([3]; 1–10 mg/kg s.c.): did not identify any specific dose | Latency to REM sleep ([3]; all doses (1, 3, 10 mg/kg s.c.), vs vehicle): delayed REM sleep | Wake bout duration, treatment effect ([3]; all doses s.c., 6-h recording): significant treatment effects | REM/NREM ratio ([3]; entire 6-h recording, s.c.): unchanged | Hourly amount of Cataplexy [3, 11]: eliminated | Hourly amount of NREM sleep [3, 11]: eliminated | Hourly amount of REM sleep [3, 11]: eliminated | Hourly amount of Wake [3, 11]: caused continuous wakefulness | Wake bout duration [3, 12]: increased Wake bout duration | Number of bouts of Cataplexy [3, 13]: reduced the number of bouts | Number of bouts of NREM [3, 13]: reduced the number of bouts | Number of bouts of REM [3, 13]: reduced the number of bouts | Number of bouts of Wake [3, 13]: reduced the number of bouts | Number of Cataplexy bouts ([3]; first two hours, all doses s.c.): reduced the number of Cataplexy bouts | Compensatory NREM sleep after increased wakefulness ([3]; hours after the first post-dosing hour, s.c.): no compensatory increase in NREM sleep | Number of Wake bouts across the entire 6-h recording ([3]; only 10 mg/kg s.c., p = 0.013): reduced the number of Wake bouts | Percent time in Cataplexy across the 6-h recording ([3]; only the highest dose (10 mg/kg s.c.)): reduced Cataplexy across the entire 6-h recording period | REM sleep rebound after early suppression ([3]; s.c., ZT16, 4 hours post-treatment): rebound that reached significance at ZT16 | Cumulative time in REM sleep ([3]; s.c., first two hours after dosing, followed by a later rebound): significant suppression of REM sleep | Increase of Wake bout duration ([3]; second post-dosing hour (ZT14), highest dose s.c.): continued into the second post-dosing hour | Hourly amount of Cataplexy [3, 14]: reduction of Cataplexy continued into the second post-dosing hour | High gamma EEG power during Wake across the entire recording period ([4]; 10 mg/kg s.c., p = 0.02): significantly increased high gamma | Waking EEG high gamma power ([4]; ZT13, 1 mg/kg s.c.): significantly increased high gamma power | Waking EEG spectral power in alpha, low gamma and high gamma ([4]; ZT13, 3 and 10 mg/kg s.c.): significantly increased spectral power in all three bandwidths | NREM EEG delta power ([4]; ZT14, 1 mg/kg s.c.): increased NREM delta | NREM EEG spectral power ([4]; ZT14, 10 mg/kg s.c.): increased spectral power during ZT14 for all EEG bands except for low gamma | Waking EEG high gamma power, persistence of effect [4, 14]: continued into the second post-dosing hour | Number of running bouts ([5]; ZT13, all doses s.c.): more running bouts | Running wheel activity ([5]; ZT17, 10 mg/kg s.c.): Reduced running wheel activity | Gross motor activity ([5]; ZT17, highest dose s.c.): reduced gross motor activity | Running wheel activity ([5]; ZT18, 10 mg/kg s.c.): increase at ZT18 | Running wheel activity ([5]; first post-dosing hour (ZT13), 1 mg/kg s.c.): significantly increased running wheel activity | Gross motor activity [5, 12]: significantly increased motor activity | Subcutaneous temperature (Tsc) [5, 12]: significantly increased Tsc | Ability to maintain wakefulness [6]: improved individuals’ ability to maintain wakefulness | Tolerability [6]: well-tolerated | Wakefulness (wild-type mice [7]): wake-promoting | Wakefulness [8]: but not in narcoleptic OX2R knockout (KO) mice

CC(C)(O)C(=O)N1CC[C@H](NS(C)(=O)=O)[C@@H]1Cc1cccc(-c2cc(F)cc(F)c2)c1F.CC(C)(O)C(=O)N1CC[C@H](NS(C)(=O)=O)[C@@H]1Cc1cccc(-c2cc(F)cc(F)c2)c1F.O.O.O [TAK-994]
EC50 (OX2R): 19 nM | selectivity against OX1R (OX1R): > 700 fold | Wakefulness (wild-type mice [9]): promoted wakefulness | Cataplectic episodes (Hcrt-neuron ablated mice): suppressing cataplectic episodes | Time spent in wake (Hcrt-neuron ablated mice): increased time spent in wake | Wake maintenance (Hcrt-neuron ablated mice): improved wake maintenance | Sleep rebound (orexin/ataxin-3 mice): without causing a sleep rebound | Wakefulness after chronic dosing (orexin/ataxin-3 mice): wake-promoting effects | Safety [10]: a safety signal emerged
